Assay outcomes from PubChem BioAssay.
rRNA inh HTS = selective bacterial rRNA inhibition in E. coli; E. coli WT GFP vs humanized-ribosome RFP mutants, fluorescence, 24 h; hits give low values; DMSO median 0, no signal -100; GFP signal change (wild-type ribosome), % (concentration not given with the values); hit rate 1.6% among 350,000;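 active means significant combined selectivity score with lowered wild-type GFP, culture density cut under 30%, mutant RFP and density less affected; inactive means any of these conditions unmet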
Cneo AK release = causes C. neoformans cell lysis; lysis activity, % at 15 µM; adenylate kinase release luminescence, 4 h; normalised: neutral wells 0, clomiphene wells 100; AID 651654; hit rate 0.2% among 360,000;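 active means mean lysis activity across replicates of at least 80%, whatever share of replicates individually reach that level; inactive means mean lysis activity below 80%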
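read-out = cell lysis signal | test system = log-phase Cryptococcus neoformans yeast cells | input = cells at 5 × 10^6 per mL | medium = fresh YPD growth medium | signal = luminescent adenylate kinase detection reagent | timing = 4 h at 37 °C static, read 1 h later | dosing = single dose | controls = Clomiphene as positive lysis control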
FGF22 binding-1 = shifts melting point of recombinant human FGF22 | Q9HCT0 | recombinant FGF22 thermal shift, SYPRO orange fluorescence; percent of sucrose octasulfate shift, DMSO zero | activity (Tm shift, normalised), % at 9.99 µM | hit rate 1.5% among 340,000 | AID 651658;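 active means mean Tm shift, scaled 0 neutral to 100 positive control, at about 1.3% or above, every replicate too, limit read from the data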
Target sequence (Q9HCT0 whole entry, looked up): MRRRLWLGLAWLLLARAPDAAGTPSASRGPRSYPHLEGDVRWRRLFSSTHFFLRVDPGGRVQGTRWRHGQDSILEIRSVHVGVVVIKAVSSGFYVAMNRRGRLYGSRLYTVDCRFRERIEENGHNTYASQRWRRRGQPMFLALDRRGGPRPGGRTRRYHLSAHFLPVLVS
Vif inh = inhibitors of HIV Vif; inhibition, % at 7.49 µM; HEK293T cells, Vif self-association by quenched fluorescence, imaging, 24 h; hit rate 0.35% among 340,000; in the data active means inhibition above about 50%, passing the limit was not always enough
PGC1a acetyl inh = PGC1a acetylation modulation, inhibitor mode | U2OS PGC1a acetylation, AlphaScreen anti-acetyl-lysine; with virally co-expressed GCN5 acetyltransferase | inhibition, % at 15.6 µM | hit rate 0.17% among 350,000 | AID 651687;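 active means every replicate shows inhibition of at least 40%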;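 further: 0% = neutral control wells and 100% = positive control wells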
PglD DTNB = PglD (C. jejuni) enzyme inhibition; AID 602405; inhibition, % at 12.5 µM; purified PglD enzyme, DTNB colorimetric CoA detection; hit rate 0.098% among 360,000; in the data active means inhibition above about 16%, passing the limit was not always enough
FGF22 binding-2 = binds human FGF22 shifting its melting temperature; shares compounds with FGF22 binding-1; recombinant FGF22 thermal shift, SYPRO orange fluorescence; thermal shift activity, °C (ΔTm) at 38 µM; hit rate 2% among 1,000; AID 720646;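 active means fitted rise in melting shift crosses a set limit at or below the top valid dose tested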
FGF22 TSA = FGF22 (human) binding by thermal shift; shares compounds with FGF22 binding-1; Thermal shift assay, SYPRO orange, melting temperature shift; Tm shift (activity), % at 38 µM; 50 tested, under 10 active; AID 743017;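 active means compounds whose fitted dose curve of melting temperature shift rises past a set threshold within the tested doses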
TSA no protein = shows thermal shift signal without protein, FGF22 counter-screen; compound-only SYPRO orange thermal shift counter-screen, no protein; hit rate 2% among 1,000; AC50, µM (highest dose often 38 µM); AID 743019; shares compounds with FGF22 binding-1;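 active means rising signal whose fitted curve reaches the 0.54 level within the top valid dose, showing a melting point, actives reach about 13 µM in these data; inactive means the rest, including activity in the opposite direction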; further: value is where the raw curve crosses a fixed level and not half-maximal
The depositor's hits bear a star; i = inactive; · = no result shown; ! = not confirmed by another sample; [ ] = remark or other dose. Only some compounds are listed: those with a hit (about 2.9% of all), similar ones and a draw of the others.

SMILES	rRNA inh HTS	Cneo AK release	FGF22 binding-1	Vif inh	PGC1a acetyl inh	PglD DTNB	FGF22 binding-2	TSA no protein	others
Cc1onc(-c2ccc3c(c2)OCO3)c1-c1ccc2[nH]ccc2c1	-17	7	0	-3	-4	-3	·	·
C[C@H]1CN([C@@H](C)CO)C(=O)c2cc(NS(C)(=O)=O)ccc2O[C@H]1CN(C)C(=O)Nc1ccc2c(c1)OCO2	7	1	0	·	2	9	·	·
COc1ccccc1NC(=O)c1ccc(NC(=O)c2ccc(=O)[nH]c2)cc1	-1	1	1.9*	4	2	0	0.36	i
CC(=O)OCc1c(C(F)(F)F)nn(C)c1Oc1cccc(C(F)(F)F)c1	·	-1	·	0	11	1	·	·
CN(C)CC(=O)Nc1ccc2c(c1)[C@H]1C[C@@H](CC(=O)NCC3CC3)O[C@H](CO)[C@H]1O2	4	-1	1.3*	·	2	1	-0.018	i
CC(=O)c1ccc(NC(=O)c2noc(C(C)C)c2[N+](=O)[O-])cc1	2	·	1.7*	-24	·	·	0.13	i
CC(=O)Nc1ccc(S(=O)(=O)Nc2nc3ccccc3nc2Nc2cccc(S(N)(=O)=O)c2)cc1	5	-1	2.0*	8	-4	3	0.011	i
O=C(Nc1cccc(C(F)(F)F)c1)c1cccc(NS(=O)(=O)c2ccc(O)c(C(=O)O)c2)c1	1	1	1.7*	0	7	5	0.37	i
CC(C)N(C[C@H]1N[C@H](CO)[C@H]1c1ccccc1)S(=O)(=O)c1ccccc1	0	-2	1.4*	·	1	-1	0.02[42 µM]	i
O=C(Nc1ccc(Cl)c(S(=O)(=O)N2CCOCC2)c1)c1n[nH]c(=O)c2ccccc12	1	-1	0	10	·	-2	·	·
C[C@@H]1CN([C@@H](C)CO)S(=O)(=O)c2ccc(C3=CCCC3)cc2O[C@@H]1CN(C)C(=O)Nc1ccc2c(c1)OCO2	-3	0	2.0*	·	-16	-1	-0.042[42 µM]	i
C[C@@H]1CCCCO[C@@H](CN(C)C(=O)CCCN(C)C)[C@H](C)CN([C@H](C)CO)C(=O)c2cc(NC(=O)C3CCCCC3)ccc2O1	2	3	0	·	0	-1	·	·
CCOc1cc(C=NNC(=O)c2cccc(S(=O)(=O)N3CCCC3)c2)ccc1O	7	0	2.4*	-10	-3	·	0.52	i
CC(=O)N1[C@@H](CO)[C@@H]2c3ccccc3N(C(=O)c3ccc(F)cc3)C[C@@H]21	6	-3	1.8*	·	5	0	0.11	i
CC(C)NC(=O)Nc1ccc2c(c1)CC(=O)N([C@@H](C)CO)C[C@@H](C)[C@@H](CN(C)C(=O)Nc1ccc3c(c1)OCO3)O2	1	-11	0	·	0	1	·	·
COc1ccc(NC(=O)N(C)C[C@@H]2Oc3ccc(NS(=O)(=O)c4ccc(C)cc4)cc3CC(=O)N([C@@H](C)CO)C[C@@H]2C)cc1	2	·	·	·	3	·	·	·
CCCNC(=O)COC(=O)c1ccccc1C(=O)N(C)C1CCCCC1	3	·	14*	-8	-6	·	-0.085	i	FGF22 TSA=0
O=C(Nc1ccc(F)cc1)N[C@H]1CC[C@@H](CCn2cc(-c3ccccc3F)nn2)O[C@H]1CO	-12	1	1.4*	·	6	-3	-0.079	i
CN1C(=O)c2cc(NC(=O)c3ccccc3Cl)ccc2OC[C@@H]2O[C@@H](CC(=O)NCC(F)(F)F)CC[C@H]21	·	33	36*	·	·	6	0.1	i
C[C@@H]1CN([C@@H](C)CO)C(=O)CCCn2nncc2CO[C@@H]1CN(C)S(=O)(=O)c1ccc(F)cc1	8	5	1.3*!	-5	11	-1	0.058[42 µM]	i
CCCNC(=O)N1CC(=O)N2[C@H](C1)[C@@H](c1ccc(-c3cccc(C)c3)cc1)[C@@H]2CO	2	·	6.9*	·	-6	·	0.22	i
O=C(Nc1cccc(S(=O)(=O)N2CCOCC2)c1)c1cnn2c(C(F)F)cc(-c3ccccc3)nc12	3	·	1	-1	2	·	·	·
CCC(=O)Nc1ccc2c(c1)C(=O)N(C)C[C@H](OC)[C@@H](C)CN(C(=O)c1ccccc1F)[C@H](C)CO2	-1	-3	0	·	-2	-1	·	·
COC(=O)C[C@H]1CC[C@@H]2[C@@H](COc3ccc(NC(=O)Nc4ccc(C#N)cc4)cc3C(=O)N2C)O1	-14	-2	1.3*	·	-12	4	-0.13	2.4µM*	FGF22 TSA=0
CC(=O)Nc1cccc(C(=O)N2CCC(n3nccc3NC(=O)CC(C)C)CC2)c1	8	0	1.5*	-23	·	3	0.01	i
SMILES	rRNA inh HTS	Cneo AK release	FGF22 binding-1	Vif inh	PGC1a acetyl inh	PglD DTNB	FGF22 binding-2	TSA no protein	others
CC(C)NC(=O)NCC[C@H]1CC[C@@H](NC(=O)Nc2ccccc2)[C@H](CO)O1	1	18	0	·	-5	1	·	·
O=C1C(Cl)=C(NS(=O)(=O)c2ccc([N+](=O)[O-])cc2)C(=O)c2ccccc21	-1	·	1.9*	2	13	·	0.13	i
COc1ccc(OC)c(NC(=O)NNC(=O)CCCOc2ccc(Cl)cc2C)c1	-58	·	1.7*	-3	-1	·	0.028	i
O=C(CCc1c[nH]c2ccccc12)Nc1ccc(Nc2cccnc2)cc1	-30*	·	2.0*	·	·	·	-0.069	i
Cc1c(/C=N\NC(=O)c2cccc(F)c2)cnn1C	7	-1	2.0*	0	-5	0	0.17	i
O=C(NN1C(=O)CSC1=S)C(=O)NN1C(=O)CSC1=S	0	0	2.4*	-11	10	0	-0.042	i
CNC(=O)C[C@H]1CC[C@@H]2[C@H](COc3ccc(NC(=O)c4cc(C)on4)cc3C(=O)N2C)O1	8	0	0	·	6	2	·	·
Cc1ccc(NC(=O)CN2C(=O)NC(Cc3c[nH]c4ccccc34)C2=O)cc1 (stereo not given)	-1	0	1.7*	-2	-5	-4	-0.52	i
CC(C)Oc1ccc(S(=O)(=O)N2CCCCC2)cc1NC(=O)C1CCCC1	·	-2	0	5	·	4	·	·
COc1ccc(S(=O)(=O)N(C)C[C@@H]2Oc3ccc(NC(=O)C4CCCCC4)cc3CC(=O)N([C@H](C)CO)C[C@H]2C)cc1	3	3	0	·	9	5	·	·
COC(=O)C[C@@H]1CC[C@@H]2[C@@H](COc3ccc(NC(=O)c4ccc(F)c(F)c4)cc3C(=O)N2C)O1	-7	3	2.3*	·	0	-1	0.072	i
